The text below walks through data of ChEMBL document CHEMBL1142354, “Synthesis and biological evaluation of (hetero)arylmethyloxy- and arylmethylamine-phenyl derivatives as potent P-glycoprotein modulating agents” (J Med Chem, 2008).

For series [1], the target named is T1, ATP-dependent translocase ABCB1 (Homo sapiens, UniProt P08183). Kind of series: Activation of human P-glycoprotein ATPase in Caco-2 cells assessed as ATP depletion at 100 uM. The format is cell-based. As to conditions: caco-2, 100 µM; call rule not given here.
T1 sequence (P08183 whole entry): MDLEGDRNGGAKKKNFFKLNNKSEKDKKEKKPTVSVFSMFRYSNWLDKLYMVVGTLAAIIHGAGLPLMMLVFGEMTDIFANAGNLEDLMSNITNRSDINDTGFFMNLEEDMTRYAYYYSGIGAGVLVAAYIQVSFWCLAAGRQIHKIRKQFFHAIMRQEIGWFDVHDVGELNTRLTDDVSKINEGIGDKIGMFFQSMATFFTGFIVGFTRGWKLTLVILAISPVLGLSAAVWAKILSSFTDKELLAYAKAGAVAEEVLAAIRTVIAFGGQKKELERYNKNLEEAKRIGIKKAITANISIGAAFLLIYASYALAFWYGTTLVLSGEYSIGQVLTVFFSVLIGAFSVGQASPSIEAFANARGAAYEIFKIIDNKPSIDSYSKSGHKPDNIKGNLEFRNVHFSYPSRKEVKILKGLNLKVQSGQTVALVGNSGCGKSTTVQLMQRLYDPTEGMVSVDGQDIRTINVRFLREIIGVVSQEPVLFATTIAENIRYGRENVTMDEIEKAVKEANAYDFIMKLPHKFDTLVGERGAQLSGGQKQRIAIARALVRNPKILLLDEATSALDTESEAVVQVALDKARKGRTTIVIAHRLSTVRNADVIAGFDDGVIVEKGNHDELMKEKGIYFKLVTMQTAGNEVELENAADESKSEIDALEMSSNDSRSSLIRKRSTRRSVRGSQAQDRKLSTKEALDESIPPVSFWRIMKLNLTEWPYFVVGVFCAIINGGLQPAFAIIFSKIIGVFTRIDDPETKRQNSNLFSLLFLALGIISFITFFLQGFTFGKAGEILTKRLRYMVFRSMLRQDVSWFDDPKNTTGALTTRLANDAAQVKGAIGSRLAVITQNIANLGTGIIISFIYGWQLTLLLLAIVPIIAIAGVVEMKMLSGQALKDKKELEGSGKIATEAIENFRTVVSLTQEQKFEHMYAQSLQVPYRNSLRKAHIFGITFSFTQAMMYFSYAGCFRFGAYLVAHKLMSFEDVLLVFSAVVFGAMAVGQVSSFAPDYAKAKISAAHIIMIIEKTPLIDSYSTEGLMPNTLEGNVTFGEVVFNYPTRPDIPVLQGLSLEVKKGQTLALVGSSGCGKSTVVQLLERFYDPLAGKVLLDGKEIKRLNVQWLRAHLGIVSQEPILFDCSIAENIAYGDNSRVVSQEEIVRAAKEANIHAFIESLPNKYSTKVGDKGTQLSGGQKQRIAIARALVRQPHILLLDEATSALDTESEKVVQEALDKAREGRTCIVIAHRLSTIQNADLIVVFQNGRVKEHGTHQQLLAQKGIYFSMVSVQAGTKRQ
For series [2], the target named is T1, ATP-dependent translocase ABCB1. In words: Inhibition of human P-glycoprotein mediated [3H]vinblastine transport in human Caco-2 cells. The format is cell-based.
Another series concerns Caco-2. Kind of series: Ratio of permeability from basolateral to apical side over apical to basolateral side in human Caco-2 cells. (Passage across Caco-2 layers is used to estimate intestinal permeability.)
Series [3] has as its target T2, Broad substrate specificity ATP-binding cassette transporter ABCG2 (Homo sapiens, UniProt Q9UNQ0).
T2 sequence (Q9UNQ0 whole entry): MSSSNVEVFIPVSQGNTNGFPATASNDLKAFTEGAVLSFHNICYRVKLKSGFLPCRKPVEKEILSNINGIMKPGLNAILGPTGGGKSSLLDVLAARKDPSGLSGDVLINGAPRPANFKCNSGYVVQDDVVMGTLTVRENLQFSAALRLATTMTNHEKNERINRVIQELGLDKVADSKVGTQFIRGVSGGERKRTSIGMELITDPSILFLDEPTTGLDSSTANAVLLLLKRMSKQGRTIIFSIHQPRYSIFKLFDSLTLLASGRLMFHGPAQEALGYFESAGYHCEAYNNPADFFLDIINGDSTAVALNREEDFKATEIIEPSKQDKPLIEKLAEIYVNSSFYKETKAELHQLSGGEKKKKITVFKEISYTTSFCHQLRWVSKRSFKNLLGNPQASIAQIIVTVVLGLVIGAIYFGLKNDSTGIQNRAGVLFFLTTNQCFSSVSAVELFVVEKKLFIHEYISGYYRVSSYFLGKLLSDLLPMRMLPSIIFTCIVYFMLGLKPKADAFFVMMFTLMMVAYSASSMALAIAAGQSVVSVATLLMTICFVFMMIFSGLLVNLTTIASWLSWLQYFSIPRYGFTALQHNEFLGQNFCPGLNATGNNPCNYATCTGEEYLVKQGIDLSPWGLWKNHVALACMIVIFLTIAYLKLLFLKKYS
Kind of series: Inhibition of human BCRP pump mediated [3H]mitoxantrone transport in human Caco-2 cells. The format is cell-based. Summed up:
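Caco-2 cells were grown 21 days on multiscreen filters at 10 000 cells/well, and monolayers were used at TEER >800 Ω×cm². 20 nM [³H]-mitoxantrone was added basolaterally with or without compound (0.20–400 µM) for 120 min at 37 °C, and apical appearance was scintillation-counted. Percent inhibition at each concentration gave EC50; three independent determinations, triplicate samples.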

A short description of series [4]: Cytotoxicity against human Adr cells assessed as LDH release upto 50 uM after 48 hrs. In kind it is cell-based. In short, it runs like this:
(§1)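 MCF-7/Adr cells, which overexpress P-gp, were exposed in complete medium with or without test compound. LDH released into the medium was read with CytoTox-One substrate mix: 10 min at room temperature in the dark, then stop solution, fluorescence ex 560/em 590 nm. Cytotoxicity % is (treated LDH − medium background)/(total LDH of lysed untreated cells − background) × 100.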

Series [5] relates to MCF7. Kind of series: Cytotoxicity against human MCF7 cells assessed as LDH release upto 50 uM after 48 hrs. The format is cell-based. As to conditions: mcf7, 48 h. (LDH in the medium is a marker of cell lysis.)
Series [6] deals with MCF7. Kind of series: Cytotoxicity against adriamycin-resistant human MCF7 cells assessed as LDH release at 1 uM after 48 hrs. In kind it is cell-based. As to conditions: mcf7, 48 h. In short, it runs like this:
as §1

Molecules are shown by their SMILES. Where only a bound is given, the exact number is not on record here.

Take `COc1cccc(CCc2ccccc2OCc2ccccc2)c1`: in series [1], the Activity result is reported as “Not Active”.

For orientation: EC50 means the midpoint of the concentration-response curve. A lower EC50 goes with greater potency. On to `c1ccc(CCc2ccccc2OCc2ccccc2)cc1`, for which, in series [1], the outcome was Active. In series [2], this compound displayed an EC50 of over 1000 µM.

Take `c1ccc(CCc2ccccc2OCc2ccccn2)cc1`: in series [1], the Activity entry is listed as “Not Active”.

For the compound `COc1cccc(CCc2ccccc2OCc2cccnc2)c1`, in series [1], the result was Active. Besides, the EC50 in series [2] is over 1000 µM.

In the case of `c1ccc(CCc2ccccc2OCc2cccnc2)cc1`, the outcome in series [1] was Active.

In the case of `COc1cccc(CCc2ccccc2OCc2cccc(OC)c2)c1`, the Activity entry in series [1] is “Not Active”. In the series with Caco-2, the Ratio is 13.

Regarding `COc1cccc(CCc2ccccc2OCc2cccc(OC)c2OC)c1`, the midpoint of the response in series [3], the EC50, lay at 120 µM. The figures for the Activity entry (in series [4]; in series [1]; with MCF7 [5]) were “Not Active”, “Active” and “Not Active”, respectively.

As to `COc1cccc(COc2ccccc2CCc2ccccc2)c1OC`, the EC50 in series [3] worked out at 75 µM; in series [2], 0.8 µM. In addition, the Activity entry (in series [4]; in series [1]; in the series with MCF7 [5]) was “Not Active” throughout. In addition, the Ratio in the series with Caco-2 was 0.95.

`COc1cccc(CCc2ccccc2NCc2cc(OC)cc(OC)c2)c1`: the Activity result (in series [4]; in series [1]; with MCF7 [5]) was “Not Active” in each case. The Ratio with Caco-2 was determined as 6.9. In series [2], a half-maximal response (EC50) required 0.9 µM.

`COc1cccc(CCc2ccccc2OCc2ccccc2OC)c1`: the Activity result in series [1] is listed as “Not Active”. In the series on Caco-2, the Ratio was 8.7. In series [2], the EC50 is 12 µM.

As to `COc1cccc(CCc2ccccc2OCc2cc(OC)cc(OC)c2)c1`, in series [1], the Activity entry is “Not Active”. The Ratio in the series with Caco-2 is 6.7. The compound also showed an EC50 in series [2] of 2.5 µM.

As for `COc1cc(COc2ccccc2CCc2ccccc2)cc(OC)c1`, the Activity result in series [1] is recorded as “Not Active”. Also, the Ratio with Caco-2 is reported as 5.7. Further, the EC50 in series [2] was 1.6 µM.

In the case of `COc1ccc(COc2ccccc2CCc2ccccc2)cc1OC`, the EC50 was 58 µM in series [3] and 0.75 µM in series [2]. The figures for the Activity in series [4] and in series [1] were 10% and “Not Active”, respectively. Also, the Ratio with Caco-2 came out at 2.1.

For the compound `c1ccc(CCc2ccccc2OCc2ccncc2)cc1`, the outcome in series [1] was Active. The Ratio in the series on Caco-2 amounted to 1.3. The compound also came in with an EC50 in series [2] of 18 µM.

Regarding `COc1ccccc1COc1ccccc1CCc1ccccc1`, in series [1], the Activity entry was “Not Active”. In the series with Caco-2, the Ratio amounted to 1.4. The compound also gave an EC50 in series [2] of 20 µM.

Turning to `COc1cccc(CCc2ccccc2NCc2ccc(OC)c(OC)c2)c1`, the figures for the EC50 in series [3] and in series [2] were 0.5 µM and 0.18 µM, respectively. The Activity result (in series [4]; in series [1]; in the series on MCF7 [5]) was “Not Active” in each case. The Ratio with Caco-2 worked out at 5.6.

With `COc1cccc(CCc2ccccc2NCc2cccc(OC)c2OC)c1`, the EC50 in series [3] is 1.5 µM; in series [2], 0.085 µM. Moreover, the Activity entry (in series [4]; in series [1]; with MCF7 [5]) was “Not Active” each time. Further, in the series with Caco-2, the Ratio is 5.5.

As for `COc1cccc(CCc2ccccc2OCc2ccc(OC)c(OC)c2)c1`, the results for the EC50 in series [3] and in series [2] were 150 µM and 0.65 µM, respectively. Moreover, the Activity result (in series [4]; in series [1]; with MCF7 [5]) was “Not Active” each time. Moreover, in the series on Caco-2, the Ratio amounted to 5.1.

In the case of `COc1cccc(CCc2ccccc2OCc2ccncc2)c1`, the values for the Activity (in the series on MCF7 [6]; in series [1]) were 50% and “Active”, respectively. For the same compound, the Ratio in the series with Caco-2 stood at 2.1. In addition, it took 0.85 µM to reach a half-maximal effect in series [2] (EC50).

As to `COc1cccc(CCc2ccccc2OCc2ccccn2)c1`, the Activity result in series [1] is “Not Active”.

`COc1cc2c(cc1OC)CN(CCc1ccc(NC(=O)c3cccc4c(=O)c5cccc(OC)c5[nH]c34)cc1)CC2`: the Activity result in series [1] is “Not Active”.

On to `COc1ccc(COc2ccccc2CCc2ccccc2)cc1`, for which, in series [1], the Activity result was “Not Active”. Further, the Ratio in the series on Caco-2 was determined as 5.1. Moreover, the EC50 in series [2] was determined as 3.1 µM.

`COc1cccc(CCc2ccccc2NCc2cccc(OC)c2)c1`: the EC50 is 7 µM in series [3] and 0.48 µM in series [2]. Moreover, the Activity is on record as 10% in series [4] and “Not Active” in series [1]. Further, the Ratio in the series on Caco-2 is given as 2.9.

For `COc1ccc(COc2ccccc2CCc2cccc(OC)c2)cc1`, the Activity entry in series [1] was “Not Active”. Moreover, in the series with Caco-2, the Ratio is reported as 7.6. This compound also displayed an EC50 in series [2] of 5.2 µM.
